This is an account of results in ChEMBL document CHEMBL1148274, “Bile acid amides derived from chiral amino alcohols: novel antimicrobials and antifungals” (Bioorg Med Chem Lett, 2004).

For assay [1], the system named is Salmonella typhi. As to the kind of experiment: Antibacterial activity against gram negative bacteria Salmonella typhi was determined by twofold Micro-broth dilution assay. The class given is functional, organism-based, Salmonella enterica subsp. enterica serovar Typhi. As to conditions: Salmonella enterica.
The subject of assay [2] is Salmonella typhimurium. As to the kind of experiment: Antibacterial activity against gram negative bacteria Salmonella Typhimurium was determined by twofold Micro-broth dilution assay. It is filed as functional, organism-based, Salmonella enterica subsp. enterica serovar Typhimurium. The following applies: Salmonella enterica. The method, boiled down: (§1)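 Broth microdilution with two-fold serial dilutions of compound added to pre-inoculated microtitre plates. Inoculum diluted in phosphate-buffered saline to 10^6 cfu/mL, then plated at a final 10^3 cells per 150 µL medium. Controls were medium plus inoculum and a solvent control at the highest-concentration solvent level. Plates incubated at 37 °C and read by OD at 600 nm. IC50 is the concentration giving 50% of control-inoculum growth.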
(In broth dilution the organism is exposed to a series of concentrations in liquid medium.)

For assay [3], the system named is Sporothrix schenckii. As to the kind of experiment: Antifungal activity against Sporothrix schenck ii was determined by twofold Micro-broth dilution assay. The class given is functional, organism-based. The procedure, abridged:
(§2)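 Fungal strains tested by two-fold serial broth microdilution in microtitre plates. Cells diluted in phosphate-buffered saline to 10^6 cfu/mL and inoculated at a final 10^3 cells per 150 µL medium. Medium/inoculum and solvent controls were included. Incubation at 28 °C, then OD read at 600 nm. IC50 is the concentration at which growth is 50% of the control inoculum.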

Assay [4] has as its system Aspergillus flavus. Briefly: Antifungal activity against Aspergillus flavus was determined by twofold Micro-broth dilution assay. It is filed as functional, organism-based. The procedure, abridged: as §2
In assay [5] the test system is Trichophyton rubrum. Briefly: Antifungal activity against Trichophyton rubrum was determined by twofold Micro-broth dilution assay. It is filed as functional, organism-based. The procedure, abridged:
as §2

Assay [6] deals with Enterococcus faecalis. As to the kind of experiment: Antibacterial activity against gram positive bacteria Enterococcus faecalis was determined by twofold Micro-broth dilution assay. The class given is functional, organism-based. The method, boiled down: as §1
For assay [7], the system named is Aspergillus niger. Briefly: Antifungal activity against Aspergillus niger was determined by twofold Micro-broth dilution assay. The class given is functional, organism-based. The method, boiled down:
as §2

Assay [8] relates to Staphylococcus epidermidis. As to the kind of experiment: Antibacterial activity against gram positive bacteria Staphylococcus epidermidis was determined by twofold Micro-broth dilution assay. The class given is functional, organism-based. The method, boiled down: as §1
Assay [9] has as its system Staphylococcus aureus. Briefly: Antibacterial activity against gram positive bacteria Staphylococcus aureus was determined by twofold Micro-broth dilution assay. It is filed as functional, organism-based. The procedure, abridged: as §1
Assay [10] deals with Escherichia coli. As to the kind of experiment: Antibacterial activity against gram negative bacteria Escherichia coli was determined by twofold Micro-broth dilution assay. It is filed as functional, organism-based. The method, boiled down:
as §1

Assay [11] deals with Streptococcus mutans. Briefly: Antibacterial activity against gram positive bacteria Streptococcus mutans was determined by twofold Micro-broth dilution assay. The class given is functional, organism-based. The procedure, abridged: as §1
The subject of assay [12] is Nannizzia gypsea. As to the kind of experiment: Antifungal activity against Microsporum gypseum was determined by twofold Micro-broth dilution assay. It is filed as functional, organism-based. The procedure, abridged:
as §2

The test system of assay [13] is Candida albicans. As to the kind of experiment: Antifungal activity against Candida albicans was determined by twofold Micro-broth dilution assay. It is filed as functional, organism-based. The procedure, abridged:
as §2

The test system of assay [14] is Cryptococcus neoformans. As to the kind of experiment: Antifungal activity against Cryptococcus neoformans was determined by twofold Micro-broth dilution assay. The class given is functional, organism-based. The procedure, abridged:
as §2

Assay [15] concerns Klebsiella aerogenes. As to the kind of experiment: Antibacterial activity against gram negative bacteria Enterobacter aerogens was determined by twofold Micro-broth dilution assay. It is filed as functional, organism-based. The procedure, abridged:
as §1

For assay [16], the system named is Histoplasma capsulatum. Briefly: Antifungal activity against Histoplasma capsulatum was determined by twofold Micro-broth dilution assay. The class given is functional, organism-based. The procedure, abridged:
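Fungal broth microdilution. Cells were diluted to 10^6 cfu/mL in phosphate-buffered saline and seeded at a final 10^3 cells per well. Two-fold serial compound dilutions were added. Plates carried inoculum-only and solvent controls, the solvent matched to the highest concentration. After incubation at 28 °C, OD was read at 600 nm. IC50 is the concentration where growth is 50% of control.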

Assay [17] concerns Shigella flexneri. Briefly: Antibacterial activity against gram negative bacteria Shigella flexenerii was determined by twofold Micro-broth dilution assay. The class given is functional, organism-based. The method, boiled down: as §1
Setting [18] is: Sporothrix schenckii, read-out: IC50.
[19] abbreviates: Aspergillus flavus, read-out: IC50.
Setting [20] is: Trichophyton rubrum, read-out: IC50.
[21] abbreviates: Aspergillus niger, read-out: IC50.
Where [22] appears, read: Nannizzia gypsea, read-out: IC50.
[23] abbreviates: Candida albicans, read-out: IC50.

Converted amounts (≈) assume the structure as drawn.

Take `C[C@H](CCC(=O)N[C@@H](CO)[C@@H](O)c1ccccc1)[C@H]1CC[C@H]2[C@@H]3C(O)C[C@@H]4C[C@H](O)CC[C@]4(C)[C@H]3C[C@H](O)[C@]12C` (some centres not stated): the IC50 is > 250 µg/mL in [1]; > 250 µg/mL in [2]; > 250 µg/mL in [3] (setting [18]); > 250 µg/mL in [4] (setting [19]); > 250 µg/mL in assay [5] (setting [20]); 40 µg/mL (≈ 71.7 µM) in assay [6]. The IC50 in [7] (setting [21]) is > 250 µg/mL; in [8], 20 µg/mL (≈ 35.9 µM); in assay [9], > 250 µg/mL; in assay [10] it was > 250 µg/mL; in assay [11] it was 60 µg/mL (≈ 108 µM); in assay [12] (setting [22]), > 250 µg/mL. Also, the IC50 in assay [13] (setting [23]), in assay [14], in assay [15], in assay [16] and in [17] was > 250 µg/mL throughout.
Regarding NYSTATIN, the IC50 in assay [3] is 3.125 µg/mL; in [4], 2.5 µg/mL; in assay [5], 2.5 µg/mL; in assay [7] it was 2.5 µg/mL; in assay [12] it was 3.125 µg/mL; in assay [13], 0.25 µg/mL.
In the case of `C[C@H](CCC(=O)N[C@H](CO)[C@H](O)c1ccccc1)[C@H]1CC[C@H]2[C@@H]3C(O)C[C@@H]4C[C@H](O)CC[C@]4(C)[C@H]3C[C@H](O)[C@]12C` (some centres not stated), the IC50 in [1] was > 250 µg/mL; in assay [2], > 250 µg/mL; in [3] (setting [18]) it was > 250 µg/mL; in assay [4] (setting [19]), > 250 µg/mL; in assay [5] (setting [20]), > 250 µg/mL; in assay [6] it was 60 µg/mL (≈ 108 µM). In addition, the IC50 in [7] (setting [21]) was > 250 µg/mL; in [8], 40 µg/mL (≈ 71.7 µM); in assay [9], > 250 µg/mL; in assay [10], > 250 µg/mL; in [11], 40 µg/mL (≈ 71.7 µM); in assay [12] (setting [22]), > 250 µg/mL. The IC50 in assay [13] (setting [23]), in assay [14], in assay [15], in assay [16] and in assay [17] was > 250 µg/mL in each case.
`Clc1ccccc1C(c1ccccc1)(c1ccccc1)n1ccnc1` [CLOTRIMAZOLE]: the IC50 in [3] (setting [18]) worked out at 0.0312 µg/mL (≈ 0.0906 µM); in assay [4] (setting [19]), 0.5 µg/mL (≈ 1.45 µM); in assay [5] (setting [20]), 0.625 µg/mL (≈ 1.81 µM); in [7] (setting [21]), 5 µg/mL (≈ 14.5 µM); in assay [12] (setting [22]), 0.625 µg/mL (≈ 1.81 µM); in assay [13] (setting [23]), 0.0312 µg/mL (≈ 0.0906 µM).
Turning to `C[C@H](CCC(=O)N[C@H](CO)[C@H](O)c1ccc([N+](=O)[O-])cc1)[C@H]1CC[C@H]2[C@@H]3C(O)C[C@@H]4C[C@H](O)CC[C@]4(C)[C@H]3C[C@H](O)[C@]12C` (some centres not stated), the IC50 is > 250 µg/mL in assay [1]; > 250 µg/mL in assay [2]; > 250 µg/mL in assay [3] (setting [18]); > 250 µg/mL in assay [4] (setting [19]); > 250 µg/mL in assay [5] (setting [20]); 60 µg/mL (≈ 99.5 µM) in [6]. Also, the IC50 in [7] (setting [21]) was > 250 µg/mL; in [8], 100 µg/mL (≈ 166 µM); in [9] it was 75 µg/mL (≈ 124 µM); in assay [10], > 250 µg/mL; in [11], 6 µg/mL (≈ 9.95 µM); in [12] (setting [22]) it was > 250 µg/mL. The IC50 in [13] (setting [23]), in assay [14], in assay [15], in assay [16] and in assay [17] was > 250 µg/mL each time.
As for `CN[C@H](CC(C)C)C(=O)N[C@H]1C(=O)N[C@@H](CC(N)=O)C(=O)N[C@H]2C(=O)N[C@H]3C(=O)N[C@H](C(=O)N[C@H](C(=O)O)c4cc(O)cc(O)c4-c4cc3ccc4O)[C@H](O)c3ccc(c(Cl)c3)Oc3cc2cc(c3O[C@@H]2O[C@H](CO)[C@@H](O)[C@H](O)[C@H]2O[C@H]2C[C@](C)(N)[C@H](O)[C@H](C)O2)Oc2ccc(cc2Cl)[C@H]1O` [VANCOMYCIN], the IC50 in [1] was > 250 µg/mL; in assay [2] it was > 250 µg/mL; in [6], 0.06 µg/mL (≈ 0.0414 µM); in assay [8], 0.3 µg/mL (≈ 0.207 µM); in assay [9] it was 0.12 µg/mL (≈ 0.0828 µM); in [10], > 250 µg/mL. Besides, the figures for the IC50 in assay [11], in [15] and in assay [17] were 0.12 µg/mL (≈ 0.0828 µM), > 250 µg/mL and > 250 µg/mL, respectively.

For orientation: IC50 means the midpoint of a concentration-inhibition curve.
